Experimental data: paper PMC2756064 (Journal of medicinal chemistry, 2009)
Square brackets hold non-standard residues; d marks the D form. Peptide text beside a SMILES is read from it. * marks the point of attachment. Hmp(2R,3S) = CC[C@H](C)[C@@H](O)C(=O)O; Sta = CC(C)C[C@H](N)[C@@H](O)CC(=O)O; NMe2Val = CC(C)[C@@H](C(=O)*)N(C)C; dNMeF = CN[C@H](Cc1ccccc1)C(=O)O; NMeQ = CN[C@@H](CCC(N)=O)C(=O)O; dHiv = CC(C)[C@@H](O)C(=O)O; Hiv = CC(C)[C@H](O)C(=O)O; Isovaleryl = CC(C)CC(=O)*

Assays:
ADAM10 = target: T1, ADAM10 (Homo sapiens, UniProt O14672); assay: Protease inhibition screen and IC50 assay, ADAM10; type: biochemical; settings: 10 μM, panel of 59 proteases
T1 sequence (O14672 214-748): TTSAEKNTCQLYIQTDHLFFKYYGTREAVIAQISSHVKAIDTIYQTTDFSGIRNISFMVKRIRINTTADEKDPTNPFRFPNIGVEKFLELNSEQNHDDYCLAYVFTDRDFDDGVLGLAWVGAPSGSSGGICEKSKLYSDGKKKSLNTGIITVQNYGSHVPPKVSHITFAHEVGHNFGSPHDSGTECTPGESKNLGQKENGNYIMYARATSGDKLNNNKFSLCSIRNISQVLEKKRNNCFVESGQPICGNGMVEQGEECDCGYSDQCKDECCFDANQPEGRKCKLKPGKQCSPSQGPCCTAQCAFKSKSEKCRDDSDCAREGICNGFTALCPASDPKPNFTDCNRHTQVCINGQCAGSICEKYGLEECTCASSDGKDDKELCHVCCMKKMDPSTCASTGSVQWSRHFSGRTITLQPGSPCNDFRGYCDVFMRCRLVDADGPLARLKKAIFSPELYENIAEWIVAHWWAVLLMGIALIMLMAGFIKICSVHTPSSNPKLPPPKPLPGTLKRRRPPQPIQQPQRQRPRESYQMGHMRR

[1] = test system: monocyte derived dendritic cells and CD4+ T cells (autologous); assay: Autologous mixed lymphocyte reaction; type: cell-based, human; settings: autologous MLR
[2] = test system: monocyte derived dendritic cells and CD4+ T cells (allogeneic); assay: Allogeneic mixed lymphocyte reaction; type: cell-based, human; settings: allogeneic MLR
[3] = test system: human peripheral blood mononuclear cells (CD3+ T cells); assay: T cell proliferation in PBMCs in response to exogenous antigen; type: cell-based
Outline: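 Human PBMCs were isolated from buffy coats by Ficoll-Hypaque density gradient centrifugation, washed in PBS, and checked for viability by trypan blue. They were cultured in RPMI 1640 with 2 mM L-glutamine, penicillin/streptomycin and 10% FBS, with test compound at various concentrations. Cells were antibody-stained for 30 min at 4 °C, then permeabilised for intracellular staining and fixed in 2% paraformaldehyde. Lymphocytes were gated by forward/side scatter, with 50,000 cells per sample and isotype controls.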

TACE = TACE (Homo sapiens, UniProt P78536); assay: Protease inhibition screen and IC50 assay, TACE; type: biochemical; settings: 10 μM, panel of 59 proteases
Chain of TACE (P78536 215-824): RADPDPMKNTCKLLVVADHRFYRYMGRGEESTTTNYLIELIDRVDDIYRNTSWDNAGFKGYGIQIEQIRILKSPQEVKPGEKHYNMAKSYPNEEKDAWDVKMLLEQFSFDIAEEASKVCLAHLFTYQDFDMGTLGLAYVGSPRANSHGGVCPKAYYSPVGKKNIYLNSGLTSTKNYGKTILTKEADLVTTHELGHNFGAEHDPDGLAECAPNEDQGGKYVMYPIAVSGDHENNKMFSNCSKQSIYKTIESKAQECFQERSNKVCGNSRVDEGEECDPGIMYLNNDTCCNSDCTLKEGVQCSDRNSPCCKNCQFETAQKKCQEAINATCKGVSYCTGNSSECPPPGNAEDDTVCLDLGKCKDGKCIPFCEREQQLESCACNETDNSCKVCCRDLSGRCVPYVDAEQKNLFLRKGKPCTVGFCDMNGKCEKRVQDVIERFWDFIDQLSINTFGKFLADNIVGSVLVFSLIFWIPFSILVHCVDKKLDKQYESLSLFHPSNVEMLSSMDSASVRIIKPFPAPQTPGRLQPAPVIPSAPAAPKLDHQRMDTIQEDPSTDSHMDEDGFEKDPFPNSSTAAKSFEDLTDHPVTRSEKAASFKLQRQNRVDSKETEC

[4] = test system: MCF7 cell lysate (cellular cathepsins D and E); assay: Inhibition of cellular cathepsins in MCF7 cell lysate; type: biochemical
ADAM9 = target: T2, ADAM9 (Homo sapiens, UniProt Q13443); assay: Protease inhibition screen and IC50 assay, ADAM9; type: biochemical; settings: 10 μM, panel of 59 proteases
T2 sequence (Q13443 29-819): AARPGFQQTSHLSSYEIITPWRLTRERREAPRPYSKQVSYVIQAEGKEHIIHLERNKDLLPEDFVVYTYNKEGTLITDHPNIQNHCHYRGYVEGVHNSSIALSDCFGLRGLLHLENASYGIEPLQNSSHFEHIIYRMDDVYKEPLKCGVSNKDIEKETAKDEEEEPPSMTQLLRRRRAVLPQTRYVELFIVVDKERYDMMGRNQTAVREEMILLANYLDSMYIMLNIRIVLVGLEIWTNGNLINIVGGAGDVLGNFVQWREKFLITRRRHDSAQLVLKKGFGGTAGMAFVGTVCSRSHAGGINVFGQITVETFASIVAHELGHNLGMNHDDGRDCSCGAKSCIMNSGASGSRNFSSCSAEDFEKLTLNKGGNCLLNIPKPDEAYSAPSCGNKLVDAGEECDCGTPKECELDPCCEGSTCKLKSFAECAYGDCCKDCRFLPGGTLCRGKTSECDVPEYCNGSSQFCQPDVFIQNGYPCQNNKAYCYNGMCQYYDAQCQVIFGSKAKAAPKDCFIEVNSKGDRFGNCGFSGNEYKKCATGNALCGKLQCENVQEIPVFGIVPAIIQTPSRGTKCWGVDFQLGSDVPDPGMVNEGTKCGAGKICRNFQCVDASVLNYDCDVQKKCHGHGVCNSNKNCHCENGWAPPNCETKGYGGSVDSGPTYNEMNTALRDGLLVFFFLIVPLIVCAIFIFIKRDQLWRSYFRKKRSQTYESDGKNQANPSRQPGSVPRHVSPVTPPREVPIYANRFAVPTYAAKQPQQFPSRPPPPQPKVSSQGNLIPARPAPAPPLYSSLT

[5] = Solubility in DMSO for dilution series; type: physicochemical
Cathepsin E = target: T3, Cathepsin E (Homo sapiens, UniProt P14091); assay: Protease inhibition screen and IC50 assay, cathepsin E; type: biochemical; settings: result in words
T3 sequence (P14091 54-396): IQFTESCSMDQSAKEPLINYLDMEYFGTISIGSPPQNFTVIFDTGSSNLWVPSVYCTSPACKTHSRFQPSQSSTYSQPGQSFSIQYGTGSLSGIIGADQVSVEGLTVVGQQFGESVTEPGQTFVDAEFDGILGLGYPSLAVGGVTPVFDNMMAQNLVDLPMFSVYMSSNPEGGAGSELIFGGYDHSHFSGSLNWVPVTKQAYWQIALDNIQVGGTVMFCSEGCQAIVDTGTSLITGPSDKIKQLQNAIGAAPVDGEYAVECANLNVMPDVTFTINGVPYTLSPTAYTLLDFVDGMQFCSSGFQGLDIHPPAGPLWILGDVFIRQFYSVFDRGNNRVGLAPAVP

COC(=O)[C@@H]1CCCN1C(=O)[C@@H](Cc1ccccc1)N(C)C(=O)[C@H](C)NC(=O)[C@@H](NC(=O)C[C@H](O)[C@H](CC(C)C)NC(=O)[C@H](CC(N)=O)NC(=O)[C@H](CC(C)C)NC(=O)[C@H](OC(=O)[C@@H](OC(=O)[C@H](C(C)C)N(C)C)C(C)C)C(C)C)[C@@H](C)O [Compound 1, grassystatin A] (NMe2Val-[Hiv][dHiv]LN[Sta]TA[dNMeF]P-OMe)
inhibitory activity in protease screen (ADAM10): compromised activities | interferon-γ (IFN-γ) in response to antigen presentation [1]: inhibit upregulation | interleukin-17 (IL-17) in response to antigen presentation [1]: inhibit upregulation | T cell proliferation ([1]; TTc + PMA, 5 days): reduce T cell proliferation in a dose dependent manner | IFN-γ production [2]: significant downregulation | IL-17 production [2]: significant downregulation | T cell proliferation in response to exogenous antigen (TTc) ([3]; 10 μM, CD3+ lymphocytes): significantly reduce | T cell viability ([3]; same experiment, data not shown): unaffected | inhibitory activity in protease screen (TACE): compromised activities | decrease in potency compared to purified cathepsin E ([4]; MCF7 lysate): 564 fold | difference in IC50 compared to pepstatin A ([4]; MCF7 lysate): 100 fold | IC50 ([4]; read-out: apparent IC50, MCF7 lysate treated directly): ~500 nM | inhibitory activity in protease screen (ADAM9): compromised activities

CC[C@H](C)[C@H](NC(=O)C[C@H](O)[C@H](CC(C)C)NC(=O)[C@H](CCC(N)=O)N(C)C(=O)[C@H](CC(C)C)NC(=O)[C@H](O)[C@@H](C)CC)C(=O)NCC(=O)N(C)[C@H](Cc1ccccc1)C(=O)N1CCC[C@H]1C(=O)OC [Compound 3, grassystatin C] ({Hmp(2R,3S)}-L[NMeQ][Sta]IG[dNMeF]P-OMe)
solubility in DMSO [5]: insoluble in DMSO

CC(C)CC(=O)N[C@H](C(=O)N[C@H](C(=O)N[C@@H](CC(C)C)[C@@H](O)CC(=O)N[C@@H](C)C(=O)N[C@@H](CC(C)C)[C@@H](O)CC(=O)O)C(C)C)C(C)C [Pepstatin A, pepstatin A] (Isovaleryl-VV[Sta]A[Sta]-OH)
discrimination between cathepsins D and E (Cathepsin E): did not discriminate
